Data as given in ChEMBL document CHEMBL1153199, “Fluconazole analogues containing 2H-1,4-benzothiazin-3(4H)-one or 2H-1,4-benzoxazin-3(4H)-one moieties, a novel class of anti-Candida agents” (2010).
≈ marks a conversion by molar mass, not a printed value. Calls of active or inactive are those of the source. No cut-off for these calls is given here.

How the values were obtained:
Assay type in all cases: functional
Fusarium proliferatum = assay: Antifungal activity against Fusarium proliferatum ATCC 10052 after 48 hrs by broth microdilution method
Candida albicans [1] = assay: Antifungal activity against Candida albicans ATCC 24433 after 48 hrs by broth microdilution method
Method in brief: (§1)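 Broth microdilution run per CLSI M27-A2 in RPMI 1640 buffered to pH 7.0 with MOPS. Fluconazole and amphotericin B served as reference drugs. Endpoints were read after 48 h, visually or by spectrophotometer where needed. MIC was taken as the concentration giving 50% inhibition relative to the positive control.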

Aspergillus niger = assay: Antifungal activity against Aspergillus niger ATCC 16404 after 48 hrs by broth microdilution method
Candida albicans [2] = assay: Antifungal activity against Candida albicans ATCC 10231 after 48 hrs by broth microdilution method; conditions: ATCC 10231, 48 h; method in brief: as §1
Pichia kudriavzevii = assay: Antifungal activity against Candida krusei ATCC 6258 after 48 hrs by broth microdilution method; conditions: ATCC 6258, 48 h
Method in brief: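 Broth microdilution MIC per CLSI M27-A2 in RPMI 1640 buffered to pH 7.0 with MOPS. End points were read at 48 h, visually or by spectrophotometer where needed. For fluconazole and the synthetic compounds, MIC was the concentration giving 50% inhibition relative to the positive control. Fluconazole and amphotericin B served as positive controls.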

Nakaseomyces glabratus = assay: Antifungal activity against Candida glabrata ATCC 90030 after 48 hrs by broth microdilution method; conditions: ATCC 90030, 48 h; method in brief: as §1
Candida tropicalis = assay: Antifungal activity against Candida tropicalis ATCC 750 after 48 hrs by broth microdilution method; conditions: ATCC 750, 48 h; method in brief: as §1
Candida albicans [3] = assay: Antifungal activity against Candida albicans ATCC 2091 after 48 hrs by broth microdilution method; conditions: ATCC 2091, 48 h; method in brief: as §1
Candida albicans [4] = assay: Antifungal activity against Candida albicans ATCC 90028 after 48 hrs by broth microdilution method; conditions: ATCC 90028, 48 h; method in brief: as §1

O=C1CSc2cc(Cl)ccc2N1CC(O)(Cn1cncn1)c1ccc(F)cc1 (stereo not drawn)
MIC (Fusarium proliferatum): inactive
MIC (Candida albicans [1]; ATCC 24433, 48 h): 2 µg/mL (≈ 4.77 µM)
MIC (Aspergillus niger): inactive

Cc1ccc2c(c1)SCC(=O)N2CC(O)(Cn1cncn1)c1ccc(F)cc1F (stereo not drawn)
MIC (Fusarium proliferatum): inactive
MIC (Candida albicans [1]; ATCC 24433, 48 h): 2 µg/mL (≈ 4.8 µM)
MIC (Aspergillus niger): inactive

COc1ccc2c(c1)SCC(=O)N2CC(O)(Cn1cncn1)c1ccc(Br)cc1 (stereo not drawn)
MIC (Fusarium proliferatum): inactive
MIC (Candida albicans [1]; ATCC 24433, 48 h): 2 µg/mL (≈ 4.21 µM)
MIC (Aspergillus niger): inactive

O=C1COc2ccc(Br)cc2N1CC(O)(Cn1cncn1)c1ccc(F)cc1F (stereo not drawn)
MIC (Fusarium proliferatum): inactive
MIC (Candida albicans [1]; ATCC 24433, 48 h): 16 µg/mL (≈ 34.4 µM)
MIC (Aspergillus niger): inactive

C[C@@H]1[C@H](O)[C@@H](C)/C=C/C=C/C=C/C=C/C=C/C=C/C=C/[C@H](O[C@@H]2O[C@H](C)[C@@H](O)[C@H](N)[C@@H]2O)C[C@@H]2O[C@](O)(C[C@@H](O)C[C@@H](O)[C@H](O)CC[C@@H](O)C[C@@H](O)CC(=O)O[C@H]1C)C[C@H](O)[C@H]2C(=O)O [AMPHOTERICIN B]
MIC (Fusarium proliferatum; ATCC 10052, 48 h): 2 µg/mL (≈ 2.16 µM)
MIC (Candida albicans [2]): 0.5 µg/mL (≈ 0.541 µM)
MIC (Pichia kudriavzevii): 0.5 µg/mL (≈ 0.541 µM)
MIC (Candida albicans [1]; ATCC 24433, 48 h): 0.25 µg/mL (≈ 0.271 µM)
MIC (Nakaseomyces glabratus): 0.25 µg/mL (≈ 0.271 µM)
MIC (Candida tropicalis): 0.5 µg/mL (≈ 0.541 µM)
MIC (Aspergillus niger; ATCC 16404, 48 h): 1 µg/mL (≈ 1.08 µM)
MIC (Candida albicans [3]): 0.5 µg/mL (≈ 0.541 µM)
MIC (Candida albicans [4]): 0.5 µg/mL (≈ 0.541 µM)

O=C1COc2ccccc2N1CC(O)(Cn1cncn1)c1ccc(F)cc1F (stereo not drawn)
MIC (Fusarium proliferatum): inactive
MIC (Candida albicans [2]): 0.5 µg/mL (≈ 1.29 µM)
MIC (Pichia kudriavzevii): 16 µg/mL (≈ 41.4 µM)
MIC (Candida albicans [1]; ATCC 24433, 48 h): 0.5 µg/mL (≈ 1.29 µM)
MIC (Nakaseomyces glabratus): 0.25 µg/mL (≈ 0.647 µM)
MIC (Candida tropicalis): 2 µg/mL (≈ 5.18 µM)
MIC (Aspergillus niger): inactive
MIC (Candida albicans [3]): 0.25 µg/mL (≈ 0.647 µM)
MIC (Candida albicans [4]): 0.12 µg/mL (≈ 0.311 µM)

COc1ccc2c(c1)SCC(=O)N2CC(O)(Cn1cncn1)c1ccc(F)cc1F (stereo not drawn)
MIC (Fusarium proliferatum): inactive
MIC (Candida albicans [1]; ATCC 24433, 48 h): 4 µg/mL (≈ 9.25 µM)
MIC (Aspergillus niger): inactive

OC(Cn1cncn1)(Cn1cncn1)c1ccc(F)cc1F [FLUCONAZOLE]
MIC (Fusarium proliferatum; ATCC 10052, 48 h): > 128 µg/mL
MIC (Candida albicans [2]): 1 µg/mL (≈ 3.27 µM)
MIC (Pichia kudriavzevii): 64 µg/mL (≈ 209 µM)
MIC (Candida albicans [1]; ATCC 24433, 48 h): 0.25 µg/mL (≈ 0.816 µM)
MIC (Nakaseomyces glabratus): 4 µg/mL (≈ 13.1 µM)
MIC (Candida tropicalis): 2 µg/mL (≈ 6.53 µM)
MIC (Aspergillus niger; ATCC 16404, 48 h): 128 µg/mL (≈ 418 µM)
MIC (Candida albicans [3]): 0.5 µg/mL (≈ 1.63 µM)
MIC (Candida albicans [4]): 0.5 µg/mL (≈ 1.63 µM)

CC(=O)c1ccc2c(c1)N(CC(O)(Cn1cncn1)c1ccc(Br)cc1)C(=O)CO2 (stereo not drawn)
MIC (Fusarium proliferatum): inactive
MIC (Candida albicans [1]; ATCC 24433, 48 h): 32 µg/mL (≈ 67.9 µM)
MIC (Aspergillus niger): inactive

O=C1CSc2cc(Cl)ccc2N1CC(O)(Cn1cncn1)c1ccc(F)cc1F (stereo not drawn)
MIC (Fusarium proliferatum): inactive
MIC (Candida albicans [1]; ATCC 24433, 48 h): 1 µg/mL (≈ 2.29 µM)
MIC (Aspergillus niger): inactive

CC(=O)c1ccc2c(c1)N(CC(O)(Cn1cncn1)c1ccc(F)cc1F)C(=O)CO2 (stereo not drawn)
MIC (Fusarium proliferatum): inactive
MIC (Candida albicans [1]): inactive
MIC (Aspergillus niger): inactive

COc1ccc2c(c1)SCC(=O)N2CC(O)(Cn1cncn1)c1ccc(F)cc1 (stereo not drawn)
MIC (Fusarium proliferatum): inactive
MIC (Candida albicans [1]; ATCC 24433, 48 h): 8 µg/mL (≈ 19.3 µM)
MIC (Aspergillus niger): inactive

O=C1COc2ccc(Cl)cc2N1CC(O)(Cn1cncn1)c1ccc(F)cc1 (stereo not drawn)
MIC (Fusarium proliferatum): inactive
MIC (Candida albicans [1]; ATCC 24433, 48 h): 16 µg/mL (≈ 39.7 µM)
MIC (Aspergillus niger): inactive

O=C1COc2ccc([N+](=O)[O-])cc2N1CC(O)(Cn1cncn1)c1ccc(F)cc1F (stereo not drawn)
MIC (Fusarium proliferatum): inactive
MIC (Candida albicans [1]; ATCC 24433, 48 h): 32 µg/mL (≈ 74.2 µM)
MIC (Aspergillus niger): inactive

O=C1COc2ccc(Cl)cc2N1CC(O)(Cn1cncn1)c1ccc(Br)cc1 (stereo not drawn)
MIC (Fusarium proliferatum): inactive
MIC (Candida albicans [1]; ATCC 24433, 48 h): 4 µg/mL (≈ 8.63 µM)
MIC (Aspergillus niger): inactive

O=C1CSc2ccccc2N1CC(O)(Cn1cncn1)c1ccc(F)cc1F (stereo not drawn)
MIC (Fusarium proliferatum): inactive
MIC (Candida albicans [2]): 0.12 µg/mL (≈ 0.298 µM)
MIC (Pichia kudriavzevii): 4 µg/mL (≈ 9.94 µM)
MIC (Candida albicans [1]; ATCC 24433, 48 h): 0.03 µg/mL (≈ 0.0745 µM)
MIC (Nakaseomyces glabratus): 0.06 µg/mL (≈ 0.149 µM)
MIC (Candida tropicalis): 0.5 µg/mL (≈ 1.24 µM)
MIC (Aspergillus niger): inactive
MIC (Candida albicans [3]): 0.12 µg/mL (≈ 0.298 µM)
MIC (Candida albicans [4]): 0.03 µg/mL (≈ 0.0745 µM)

O=C1COc2ccc(Cl)cc2N1CC(O)(Cn1cncn1)c1ccc(F)cc1F (stereo not drawn)
MIC (Fusarium proliferatum): inactive
MIC (Candida albicans [1]; ATCC 24433, 48 h): 8 µg/mL (≈ 19 µM)
MIC (Aspergillus niger): inactive

O=C1CSc2cc(Br)ccc2N1CC(O)(Cn1cncn1)c1ccc(F)cc1F (stereo not drawn)
MIC (Fusarium proliferatum): inactive
MIC (Candida albicans [1]; ATCC 24433, 48 h): 1 µg/mL (≈ 2.08 µM)
MIC (Aspergillus niger): inactive
